Bioassay records: PubChem BioAssay, The Scripps Research Institute Molecular Screening Center
PLCb3 inh: PLC-beta3 (human) inhibition, primary screen; Q01970; Purified PLC-beta3, fluorogenic substrate, fluorescence; inhibition, % at 12.2 µM; 370,000 compounds, 0.18% hits; AID 720704
PLCg1 inh: inhibitors of human phospholipase C gamma1. purified PLC-gamma1, fluorogenic substrate, fluorescence. inhibition, % at 12.2 µM. 370,000 compounds, 0.84% hits; in the data active = inhibition above about 9.5%
sPLA2-III inh: Blocks human group III sPLA2 activity. Q9NZ20. QFRET BODIPY PC-A2 liposome hydrolysis, fluorescence. inhibition, % at 12.2 µM. 370,000 compounds, 0.56% hits;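 active = inhibition above mean plus 3 SD of compounds lying within the high and low control bounds, cut at about 19% in these data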
Target sequence (Q9NZ20 whole entry, looked up): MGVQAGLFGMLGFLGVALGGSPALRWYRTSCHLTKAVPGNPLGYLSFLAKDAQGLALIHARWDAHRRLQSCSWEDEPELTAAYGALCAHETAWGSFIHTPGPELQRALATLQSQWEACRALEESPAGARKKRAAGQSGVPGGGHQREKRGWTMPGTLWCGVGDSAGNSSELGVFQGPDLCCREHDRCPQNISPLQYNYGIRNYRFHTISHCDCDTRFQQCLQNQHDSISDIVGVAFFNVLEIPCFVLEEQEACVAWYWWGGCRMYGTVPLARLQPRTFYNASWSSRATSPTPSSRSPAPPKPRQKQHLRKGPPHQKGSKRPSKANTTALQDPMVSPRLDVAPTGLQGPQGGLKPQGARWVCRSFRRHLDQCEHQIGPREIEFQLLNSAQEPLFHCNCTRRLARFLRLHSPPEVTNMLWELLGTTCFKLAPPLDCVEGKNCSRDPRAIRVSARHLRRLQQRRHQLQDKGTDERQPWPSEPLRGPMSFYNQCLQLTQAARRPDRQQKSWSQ
Tb MetRS inh: Trypanosoma brucei MetRS inhibition; purified T. brucei MetRS, ATP depletion, Kinase-Glo luminescence; 360,000 compounds, 0.4% hits; inhibition, % at 11.9 µM;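 active = inhibition above a per-plate cutoff of the control wells' mean inhibition plus 3 SD, cut at about 5.5% in these data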
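Material – parasite MetRS enzyme · Medium – HEPES-MgCl2-KCl buffer plus DTT, spermine, BSA, pyrophosphatase · Reagent – ATP, methionine and E. coli bulk tRNA substrates · Times – 15 min enzyme-compound preincubation, 2 h reaction, 10 min detection, 25 °C · Measured by – luminescence of leftover ATP · Evaluation – percent inhibition relative to median high and low control wells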
PLCg1 ctr: inhibits human PLC-gamma1 in PLC-beta3 counter-screen; purified PLC-gamma1, fluorogenic substrate, fluorescence; shares compounds with PLCg1 inh; inhibition, % at 12.3 µM; 3,300 compounds, 3.1% hits; in the data active = inhibition above about 9.5%
PLCb3 confirm: confirmation of human PLC-beta3 inhibitors; shares compounds with PLCg1 inh; purified PLC-beta3, fluorogenic substrate fluorescence; 3,300 compounds, 1% hits; inhibition, % at 12.3 µM
Large screens that a line does not name were inactive (follow-up assays come after a bar, where shown). Compounds with a hit are over-represented: about 1.9% of the library has one in this group of screens. Cut-off read from the data, not from the text of the source, unless noted: active = inhibition above about 11%; inactive = the rest.

CN(C(=O)COc1cccc(C#N)c1)C1CCS(=O)(=O)C1 (stereo not given)	PLCg1 inh 11 | PLCg1 ctr inactive | PLCb3 confirm inactive
O=C(/C=C(/c1ccc(Cl)cc1)n1cncn1)c1ccccc1	PLCb3 inh 11 | PLCg1 ctr inactive | PLCb3 confirm inactive
CCOC(=O)CSc1nnnn1-c1cc(OC)c(Cl)cc1OC	PLCg1 inh 9.8 | PLCg1 ctr inactive | PLCb3 confirm inactive
O=C(NCCc1ccccc1)C1CCCN1S(=O)(=O)c1ccc(F)cc1 (stereo not given)	PLCb3 inh 12.1 | PLCg1 ctr inactive | PLCb3 confirm inactive
C[C@H](CO)N1C[C@H](C)[C@@H](CN(C)C(=O)Nc2cccc(Oc3ccccn3)c2)OCc2cnnn2CCCC1=O	none
COc1ccc2cc(CCNC(=O)c3cccc([N+](=O)[O-])c3)c(=O)[nH]c2c1	none
O=C(NC1CCCCN(Cc2cccc(F)c2)C1=O)c1cccc(F)c1 (stereo not given)	none (no result: Tb MetRS inh)
Cc1cccc(NC2=C(C#N)C(=O)NC3(CCCC3)S2)c1	none
Cc1ccc(NC(=O)C2CCCN2S(=O)(=O)c2cccnc2)cc1C (stereo not given)	none (no result: Tb MetRS inh)
O=C(COc1nsnc1N1CCOCC1)Nc1ccc([N+](=O)[O-])cc1	none
CCOC(=O)C1C(=O)OC(C)(C)C1C(C)C(=O)c1ccc(C)cc1 (stereo not given)	PLCg1 inh 9.5 | PLCg1 ctr inactive | PLCb3 confirm inactive
Cc1ccccc1OCCCc1c(C)n[nH]c1C	PLCg1 inh 9.8 | PLCg1 ctr inactive | PLCb3 confirm inactive
Cc1ccc(NC(=S)NCc2ccc(Cl)cc2)c(C)c1	PLCg1 inh 10.6 | PLCg1 ctr inactive | PLCb3 confirm inactive
O=C(c1cc(Cl)cc(Cl)c1)N1CC[C@H]2[C@H](CCCN2Cc2ccccc2)C1	none (no result: Tb MetRS inh)
CC1CCC(NC(=O)CN2C(=O)c3ccccc3S2(=O)=O)CC1 (stereo not given)	PLCg1 inh 12.2 | PLCg1 ctr inactive | PLCb3 confirm inactive
CCOC(=O)N1CCN(C(=O)C[C@H]2C[C@@]3(C(=O)OCC)CCCC4=C3N(CCC4)C2=O)CC1	none (no result: Tb MetRS inh)
CC(NC(=O)c1ccc([N+](=O)[O-])cc1Cl)C1CC2CCC1C2 (stereo not given)	PLCg1 inh 10.9 | PLCg1 ctr inactive | PLCb3 confirm inactive
Cc1cccc(C)c1Nc1nnc(SCC(=O)NC2CCS(=O)(=O)C2)s1 (stereo not given)	none
NC(=O)c1cc(S(=O)(=O)NCCc2ccc(Cl)cc2)cs1	PLCg1 inh 12 | PLCg1 ctr inactive | PLCb3 confirm inactive
CC(=O)CC[C@@H]1CC[C@]2(CCCN(S(=O)(=O)C3CCCCC3)C2)O1	none (no result: Tb MetRS inh)
CCCn1c(SCC(=O)Nc2nc3c(s2)CCCC3)nc2c1c(=O)n(C)c(=O)n2C	PLCg1 inh 10 | PLCg1 ctr inactive | PLCb3 confirm inactive
COc1ccc(CNC(=O)c2cc(S(=O)(=O)N3CCCCC3)ccc2Cl)cc1OC	PLCb3 inh 13 | PLCg1 ctr inactive | PLCb3 confirm inactive
C/C=C(\C)CN1CCCC(CO)(Cc2ccccc2)C1 (stereo not given)	PLCg1 inh 12.0 | PLCg1 ctr inactive | PLCb3 confirm inactive
NC(=O)COC(=O)CCCc1nc2ccccc2s1	PLCb3 inh 11.4, PLCg1 inh 11.9 | PLCg1 ctr inactive | PLCb3 confirm inactive
O=C1CCC(CNc2ccccc2)N1c1ccccc1 (stereo not given)	none (no result: Tb MetRS inh)
C=CCC[C@@H](Cc1ccc(F)cc1)C(=O)OC[C@@H]1CCCN1C(=O)[C@@H](CC=C)CC(=O)N[C@@H](CO)Cc1ccccc1	PLCg1 inh 11 | PLCg1 ctr inactive | PLCb3 confirm inactive
CCC[C@H]1[C@@H](N(C)Cc2ccccc2)CC[C@@]23CCCN2C(=O)CCC[C@@H]13	none (no result: Tb MetRS inh)
CN1CCN(NC(=O)c2ccc(F)cc2)CC1	none
Cc1cc(C(=O)NNC(=S)NCc2ccco2)n(C)n1	none
CCOc1ccc(-n2nnnc2SCC(=O)Nc2cccc(O)c2)cc1	PLCg1 inh 13 | PLCg1 ctr inactive | PLCb3 confirm inactive
COC(=O)C1CN(Cc2cn(CCOC(C)=O)nn2)CCS(=O)(=O)N1Cc1ccc(Cl)cc1 (stereo not given)	none (no result: Tb MetRS inh)
COc1ccc(C(=O)NCCNc2ccc([N+](=O)[O-])cc2)cc1OC	none
Cc1nn(-c2ccccc2)c(OC(=O)c2cccs2)c1S(=O)(=O)c1ccc([N+](=O)[O-])cc1	PLCb3 inh 19.5, PLCg1 inh 14.5 | PLCg1 ctr inactive | PLCb3 confirm inactive
O=C(CC(=O)NN=C1CCCCCC1)NCc1cccnc1	PLCg1 inh 10.4 | PLCg1 ctr inactive | PLCb3 confirm inactive
O=C1c2ccccc2C(Nc2ccc(Cl)cn2)N1Cc1ccccc1 (stereo not given)	none
CCNC(=O)C1(C)CCN1CCS(=O)(=O)c1ccc(C)cc1 (stereo not given)	PLCb3 inh 13 | PLCg1 ctr inactive | PLCb3 confirm inactive
CN1C(C(=O)Nc2cccc(O)c2)=CC(c2cccs2)=NS1(=O)=O	PLCg1 inh 10.4 | PLCg1 ctr inactive | PLCb3 confirm inactive
Cc1ccc2c(c1)CCCN2CC(=O)Nc1cccc(S(=O)(=O)N2CCCC2)c1	none
Cc1cccn2cc(CCNC(=O)c3ccco3)nc12	none
O=C(Nc1nc(-c2ccc(F)c(F)c2)cs1)Nc1ccc(F)cc1F	PLCg1 inh 10 | PLCg1 ctr inactive | PLCb3 confirm inactive
CSC(=N/N=C(\N)c1cnccn1)SC	PLCg1 inh 12.9 | PLCg1 ctr inactive | PLCb3 confirm inactive
Cc1ccc2cc(CCNC(=O)C(=O)c3c[nH]c4ccccc34)c(=O)[nH]c2c1	none
COc1ccc(C)cc1S(=O)(=O)Nc1ccccc1C	PLCg1 inh 11 | PLCg1 ctr inactive | PLCb3 confirm inactive
Cc1ccc(CN2CCCCC(NC(=O)Nc3cccc(F)c3)C2=O)cc1 (stereo not given)	none (no result: Tb MetRS inh)
CC(C)CNc1cccc2c1S(=O)(=O)N(Cc1cn(Cc3ccc(F)cc3)nn1)Cc1ccccc1O2	none (no result: Tb MetRS inh)
Cc1nn(-c2ccccc2)c(OC(=O)c2cccs2)c1S(=O)(=O)c1ccccc1	PLCg1 inh 14.0 | PLCg1 ctr inactive | PLCb3 confirm inactive
CC[C@H](CCCCCCCn1ccc2ccccc21)CCC(=O)N(c1ccccc1)c1ccccc1	none (no result: Tb MetRS inh)
Cc1ccc(N(CC(N)=O)C2SC(=O)N(Cc3ccccc3)C2=O)cc1 (stereo not given)	PLCg1 inh 9.6 | PLCg1 ctr inactive | PLCb3 confirm inactive
COc1cccc2c1[C@H](/C=C/c1ccccc1)[C@@H]([C@H](O)CO)OC2	none (no result: Tb MetRS inh)
COC(=O)c1cc2c(c3c4cc(OC)ccc4n(C(=O)c4ccccc4)c13)C(=O)N(C1CCCCC1)C2	none (no result: Tb MetRS inh)
Nc1cc(OC(=O)c2cccs2)nn1S(=O)(=O)c1ccccc1	none
COC(=O)c1cc(C(C)c2ccccc2O)n2ccccc12 (stereo not given)	none (no result: Tb MetRS inh)
CCn1c(=S)sc2c(=O)n(CC(=O)Nc3cccc(Cl)c3)c(C)nc21	PLCg1 inh 10.3 | PLCg1 ctr inactive | PLCb3 confirm 10.9
COC(=O)[C@]12C[C@H](CC(=O)N3CCSCC3)C(=O)N(CCc3ccc(OC)c(OC)c3)C1=C[C@H](C(C)C)O[C@@H]2C1CC1	none (no result: Tb MetRS inh)
